Assay results as given in ChEMBL document CHEMBL3045579, “Herbicidal activity of cineole derivatives” (2010).
Activity calls are given as the source filed them.

Experiments:
Radish [1] = assay: Pre-emergence herbicidal activity against Raphanus sativus var.Long scarlet (radish) seeds assessed as shoot length at 0.1 mol/l at 25 degC after 72 hr by filter paper bioassay relative to control; format: functional
Outline: (§1)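 Seeds on sterile filter paper wetted with 1 mL aqueous solution containing 3.4 × 10^-4 g mL^-1 Tween 80. Eucalyptus oil tested at 0.0154 g mL^-1, giving about 0.1 mol L^-1 1,8-cineole. Dishes sealed and kept flat. 10 seeds/dish, 5 dishes. Incubated 72 h at 25 °C under 135–195 μE m^-2 s^-1 light. Germination, root length or shoot length compared with control.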

Radish [2] = assay: Pre-emergence herbicidal activity against Raphanus sativus var.Long scarlet (radish) seeds assessed as concentration required to suppress seed germination at 25 degC after 72 hr by filter paper bioassay; format: functional
Outline: (§2)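 Two seed-plate formats. Filter paper: sterile paper wetted with 1 mL aqueous solution containing 3.4 × 10^-4 g mL^-1 Tween 80, dish sealed and flat. 10 seeds/dish, 5 dishes per concentration. Incubated 72 h at 25 °C under light. Threshold taken by one-way ANOVA at P = 0.05.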

Radish [3] = assay: Pre-emergence herbicidal activity against Raphanus sativus var.Long scarlet (radish) seeds assessed as seed germination at 0.1 mol/l at 25 degC after 72 hr by filter paper bioassay relative to control; format: functional; outline: as §1
Lolium rigidum [4] = assay: Pre-emergence herbicidal activity against Lolium rigidum seeds assessed as concentration required to suppress seed germination at 25 degC after 72 hr by filter paper bioassay; format: functional; outline: as §2
Radish [5] = assay: Pre-emergence herbicidal activity against Raphanus sativus var.Long scarlet (radish) seeds assessed as root length at 0.1 mol/l at 25 degC after 72 hr by filter paper bioassay relative to control; format: functional; outline: as §1
Radish [6] = assay: Pre-emergence herbicidal activity against Raphanus sativus var.Long scarlet (radish) seeds assessed as concentration required to suppress shoot growth at 25 degC after 72 hr by filter paper bioassay; format: functional; outline: as §2
Lolium rigidum [7] = assay: Pre-emergence herbicidal activity against Lolium rigidum seeds assessed as shoot length at 0.1 mol/l at 25 degC after 72 hr by filter paper bioassay relative to control; format: functional; outline: as §1
Radish [8] = assay: Pre-emergence herbicidal activity against Raphanus sativus var.Long scarlet (radish) seeds assessed as concentration required to suppress root growth at 25 degC after 72 hr by filter paper bioassay; format: functional; outline: as §2
Lolium rigidum [9] = assay: Pre-emergence herbicidal activity against Lolium rigidum seeds assessed as seed germination at 0.1 mol/l at 25 degC after 72 hr by filter paper bioassay relative to control; format: functional; outline: as §1
Lolium rigidum [10] = assay: Pre-emergence herbicidal activity against Lolium rigidum seeds assessed as root length at 0.1 mol/l at 25 degC after 72 hr by filter paper bioassay relative to control; format: functional; outline: as §1
Lolium rigidum [11] = assay: Pre-emergence herbicidal activity against Lolium rigidum seeds assessed as concentration required to suppress shoot growth at 25 degC after 72 hr by filter paper bioassay; format: functional; outline: as §2
Lolium rigidum [12] = assay: Pre-emergence herbicidal activity against Lolium rigidum seeds assessed as concentration required to suppress root growth at 25 degC after 72 hr by filter paper bioassay; format: functional; outline: as §2
Radish [13] = assay: Pre-emergence herbicidal activity against Raphanus sativus var.Long scarlet (radish) seeds assessed as concentration required to suppress shoot growth at 25 degC after 72 hr by laboratory-based agar medium bioassay; format: functional
Radish [14] = assay: Pre-emergence herbicidal activity against Raphanus sativus var.Long scarlet (radish) seeds assessed as seed germination at 0.1 mol/l at 25 degC after 72 hr by laboratory-based agar medium bioassay relative to 1,8-Cineole; format: functional
Outline: (§3)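 Agar-plate assay as above: compound in organic solvent evaporated onto Ca/B water agar, 10 seeds × 5 dishes, 72 h at 25 °C in light. Germination, root length or shoot length at 0.1 mol L^-1 expressed relative to 1,8-cineole.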

Lolium rigidum [15] = assay: Pre-emergence herbicidal activity against Lolium rigidum seeds assessed as shoot length at 0.1 mol/l at 25 degC after 72 hr by laboratory-based agar medium bioassay relative to control; format: functional
Outline: (§4)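 Solutions tested at 1 to 1 × 10^-4 mol L^-1. 10 seeds/dish, 5 randomized replicate dishes angled ~70°. Incubated 72 h at 25 °C in light. Solvent and no-solvent controls. Germination, root length and shoot length recorded.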

Lolium rigidum [16] = assay: Pre-emergence herbicidal activity against Lolium rigidum seeds assessed as seed germination at 0.1 mol/l at 25 degC after 72 hr by laboratory-based agar medium bioassay relative to 1,8-Cineole; format: functional; outline: as §3
Lolium rigidum [17] = assay: Pre-emergence herbicidal activity against Lolium rigidum seeds assessed as root length at 0.1 mol/l at 25 degC after 72 hr by laboratory-based agar medium bioassay relative to control; format: functional; outline: as §4
Radish [18] = assay: Pre-emergence herbicidal activity against Raphanus sativus var.Long scarlet (radish) seeds assessed as concentration required to suppress root growth at 25 degC after 72 hr by laboratory-based agar medium bioassay; format: functional
Radish [19] = assay: Pre-emergence herbicidal activity against Raphanus sativus var.Long scarlet (radish) seeds assessed as shoot length at 0.1 mol/l at 25 degC after 72 hr by laboratory-based agar medium bioassay relative to 1,8-Cineole; format: functional; outline: as §3
Lolium rigidum [20] = assay: Pre-emergence herbicidal activity against Lolium rigidum seeds assessed as concentration required to suppress seed germination at 25 degC after 72 hr by laboratory-based agar medium bioassay; format: functional
Radish [21] = assay: Pre-emergence herbicidal activity against Raphanus sativus var.Long scarlet (radish) seeds assessed as seed germination at 0.1 mol/l at 25 degC after 72 hr by laboratory-based agar medium bioassay relative to control; format: functional; outline: as §4
Radish [22] = assay: Pre-emergence herbicidal activity against Raphanus sativus var.Long scarlet (radish) seeds assessed as shoot length at 0.1 mol/l at 25 degC after 72 hr by laboratory-based agar medium bioassay relative to control; format: functional; outline: as §4
Radish [23] = assay: Pre-emergence herbicidal activity against Raphanus sativus var.Long scarlet (radish)seeds assessed as seed germination inhibition at 25 degC after 72 hr by laboratory-based agar medium bioassay; format: functional, organism-based; outline: as §4
Lolium rigidum [24] = assay: Pre-emergence herbicidal activity against Lolium rigidum seeds assessed as seed germination at 0.1 mol/l at 25 degC after 72 hr by laboratory-based agar medium bioassay relative to control; format: functional; outline: as §4
Lolium rigidum [25] = assay: Pre-emergence herbicidal activity against Lolium rigidum seeds assessed as root length at 0.1 mol/l at 25 degC after 72 hr by laboratory-based agar medium bioassay relative to 1,8-Cineole; format: functional; outline: as §3
Radish [26] = assay: Pre-emergence herbicidal activity against Raphanus sativus var.Long scarlet (radish) seeds assessed as root length at 0.1 mol/l at 25 degC after 72 hr by laboratory-based agar medium bioassay relative to 1,8-Cineole; format: functional; outline: as §3
Lolium rigidum [27] = assay: Pre-emergence herbicidal activity against Lolium rigidum seeds assessed as shoot length at 0.1 mol/l at 25 degC after 72 hr by laboratory-based agar medium bioassay relative to 1,8-Cineole; format: functional; outline: as §3
Radish [28] = assay: Pre-emergence herbicidal activity against Raphanus sativus var.Long scarlet (radish) seeds assessed as root length at 0.1 mol/l at 25 degC after 72 hr by laboratory-based agar medium bioassay relative to control; format: functional; outline: as §4
Lolium rigidum [29] = assay: Pre-emergence herbicidal activity against Lolium rigidum seeds assessed as concentration required to suppress shoot growth at 25 degC after 72 hr by laboratory-based agar medium bioassay; format: functional
Lolium rigidum [30] = assay: Pre-emergence herbicidal activity against Lolium rigidum seeds assessed as concentration required to suppress root growth at 25 degC after 72 hr by laboratory-based agar medium bioassay; format: functional
Radish [31] = assay: Pre-emergence herbicidal activity against Raphanus sativus var.Long scarlet (radish) seeds assessed as concentration required to suppress seed germination at 25 degC after 72 hr by laboratory-based agar medium bioassay; format: functional
Radish [32] = assay: Pre-emergence herbicidal activity against Raphanus sativus var.Long scarlet (radish) seeds assessed as shoot growth inhibition at 1 mol/l at 25 degC after 72 hr by laboratory-based agar medium bioassay; format: functional, organism-based; outline: as §4
Lolium rigidum [33] = assay: Pre-emergence herbicidal activity against Lolium rigidum seeds assessed as shoot growth inhibition at 0.001 to 0.01 mol/l at 25 degC after 72 hr by laboratory-based agar medium bioassay; format: functional, organism-based; outline: as §4
Radish [34] = assay: Pre-emergence herbicidal activity against Raphanus sativus var.Long scarlet (radish) seeds assessed as shoot growth inhibition at 25 degC after 72 hr by laboratory-based agar medium bioassay; format: functional, organism-based; outline: as §4
Radish [35] = assay: Pre-emergence herbicidal activity against Raphanus sativus var.Long scarlet (radish) seeds assessed as root growth inhibition at 25 degC after 72 hr by laboratory-based agar medium bioassay; format: functional, organism-based; outline: as §4
Radish [36] = assay: Pre-emergence herbicidal activity against Raphanus sativus var.Long scarlet (radish) seeds assessed as seed germination inhibition at 1 mol/l at 25 degC after 72 hr by laboratory-based agar medium bioassay; format: functional, organism-based; outline: as §4

Compound	Activity (Radish [13])	Ratio (Radish [14])	Activity (Lolium rigidum [15])	Ratio (Lolium rigidum [16])	Activity (Lolium rigidum [17])	Activity (Radish [18])	Ratio (Radish [19])	Activity (Lolium rigidum [20])	Activity (Radish [21])	Activity (Radish [22])	Activity (Lolium rigidum [24])	Ratio (Lolium rigidum [25])	Ratio (Radish [26])	Ratio (Lolium rigidum [27])	Activity (Radish [28])	Activity (Lolium rigidum [29])	Activity (Lolium rigidum [30])	Activity (Radish [31])	other results
CC12CCC(CC1)C(C)(C)O2 [EUCALYPTOL]	–	–	–	–	–	–	–	–	–	–	–	–	–	–	–	–	–	–	Activity (Radish [1]): 64.7%; Activity (Radish [2]): 0.1 mol/L; Activity (Radish [3]): 34.1%; Activity (Lolium rigidum [4]): 0.1 mol/L; Activity (Radish [5]): 37.1%; Activity (Radish [6]): 1 mol/L; Activity (Lolium rigidum [7]): 28.4%; Activity (Radish [8]): 1 mol/L; Activity (Lolium rigidum [9]): 30.2%; Activity (Lolium rigidum [10]): 22.4%; Activity (Lolium rigidum [11]): 0.1 mol/L; Activity (Lolium rigidum [12]): 0.1 mol/L
CC(C)[C@]12CC[C@@](C)(O1)[C@H](OC(=O)c1ccccc1)C2 (racemic) [2-exo-benzoxy-1,4-cineole]	0.01 mol/L	0.4	23.7%	0.7	28%	0.01 mol/L	1	0.1 mol/L	82.9%	64%	46.3%	0.8	0.7	1.2	54.7%	0.0001 mol/L	0.0001 mol/L	inactive	Activity (Radish [23]): inactive
Cc1ccccc1CO[C@@H]1C[C@@]2(C(C)C)CCC1(C)O2 [CINMETHYLIN]	0.01 mol/L	0.4	–	–	–	0.0001 mol/L	1	–	85.7%	62.5%	–	–	0.8	–	36.5%	–	–	1 mol/L	Activity (Radish [32]): inactive
CC12CCC(C(=O)C1)C(C)(C)O2 (racemic) [3-oxo-1,8-cineole]	0.01 mol/L	3.4	18.2%	0.9	18.9%	0.01 mol/L	2.2	0.1 mol/L	10%	29.3%	33.3%	1.2	1.8	1.6	20.5%	0.0001 mol/L	0.1 mol/L	0.01 mol/L	Activity (Lolium rigidum [33]): inactive
CC(C)(C)CC(=O)O[C@H]1C[C@@]2(C)CC[C@H]1C(C)(C)O2 (racemic) [3-exo-t-butylacetoxy-1,8-cineole]	inactive	1.1	44.8%	0.3	64.9%	inactive	0.7	0.1 mol/L	31.4%	90.9%	97.8%	0.3	0.5	0.6	72.5%	0.001 mol/L	0.01 mol/L	0.1 mol/L	Activity (Radish [34]): inactive; Activity (Radish [35]): inactive
CCCCCC(=O)O[C@@H]1C[C@@]2(C(C)C)CC[C@@]1(C)O2 (racemic) [2-Exo-hexoxy-1,4-cineole]	–	–	–	–	–	–	–	–	–	–	–	–	–	–	–	–	–	–	Activity (Radish [36]): inactive
